Bioassay records from PubChem BioAssay.
Compounds with a hit are over-represented: about 4.5% of the library has one in this group of screens.
RGS4 pot = potentiators or activators of RGS4 | HEK293 M3R/inducible RGS4, carbachol calcium flux Fluo4; hits give low values | B-score at 10 µM | actives 0.92% (n = 310,000) | AID 463111;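 active = B-score of the integrated calcium signal more than 4 SD below the library mean, with starting fluorescence not abnormally high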;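 also: negative B-score means reduced calcium response which marks RGS4 activation or potentiation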
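Material: Inducible-RGS4 HEK293 cells carrying M3 receptor; also added: carbachol at ECmax as muscarinic agonist stimulus; incubation: compound preincubation 20 min at room temperature before agonist; signal: Fluo4-AM (2 µM) calcium-flux fluorescence, kinetic read; measure: integrated calcium ratio converted to B score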
MrgX1 PAM = human MrgX1 positive allosteric modulation, primary screen; MrgX1-HEK293, Fluo-4 calcium flux, FDSS; hits give high values; B-score at 10 µM; actives 0.63% (n = 310,000); AID 588675;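 active = plate-corrected calcium response at least 3 library SD above typical, normal starting fluorescence, not activating the receptor alone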;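 also: compound read alongside a low EC10 to EC30 dose of BAM8-22 agonist; peak minus trough fluorescence over baseline measured at the second addition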
MrgX1 agonist = agonists of human MrgX1 receptor; Q96LB2; MrgX1-HEK293 cells, Fluo-4 calcium fluorescence, agonist mode; hits give high values; B-score at 10 µM; actives 0.44% (n = 310,000); AID 588627;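 active = calcium response B-score plate-corrected fluorescence ratio at least 3 library SD, with starting fluorescence B-score inside 5 SD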
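System: HEK293 cells stably expressing human MrgX1 receptor; Dosing: test compound in the initial addition of three; Schedule: overnight plating, then 30 min 37 °C plus 30 min room-temperature dye loading; Detection: kinetic calcium dye fluorescence, Fluo-4 NW; Controls: per-plate positive and negative controls for Z′ factor.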
RGS4 inh = human RGS4 inhibition; P49798; HEK293 M3R/RGS4 inducible, Fluo-4 calcium flux; hits give high values; triggered by carbachol at its EC20; B-score at 10 µM; actives 0.45% (n = 310,000);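 active = B-score, a plate-corrected calcium signal, over three deviations above library mean, with baseline fluorescence within five deviations of library mean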;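 also: RGS4 expression induced by doxycycline in cells with stable M3 receptor; B-score is computed from the integrated fluorescence ratio over baseline after carbachol; higher B-score means a larger calcium signal and so more RGS4 inhibition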
Target sequence (P49798 whole entry, looked up): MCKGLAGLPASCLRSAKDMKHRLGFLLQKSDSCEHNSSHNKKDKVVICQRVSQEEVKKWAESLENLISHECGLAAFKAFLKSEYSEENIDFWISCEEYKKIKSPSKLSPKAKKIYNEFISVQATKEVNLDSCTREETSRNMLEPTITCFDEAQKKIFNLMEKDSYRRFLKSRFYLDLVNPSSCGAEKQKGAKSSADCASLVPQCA
MrgX1 antagonist = blocks BAM8-22 activation of human MrgX1 receptor | Q96LB2 | MRGX1-HEK293 calcium flux, Fluo-4, BAM8-22 antagonism; hits give low values | B-score at 10 µM | actives 1.3% (n = 310,000) | AID 588676;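 active = calcium-response B-score plate-corrected more than 3 library SD below zero, starting fluorescence within 5 deviations, no agonist response on first addition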;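 also: peak minus trough fluorescence over baseline after final BAM8-22 challenge near maximal dose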
PHOSPHO1 inh = PHOSPHO1 (human) inhibition; Q8TCT1; recombinant PHOSPHO1, absorbance phosphatase assay; AID 1565; inhibition, % at 13.3 µM; actives 1.1% (n = 290,000); in the data active = inhibition above about 60%
Target sequence (Q8TCT1 whole entry, looked up): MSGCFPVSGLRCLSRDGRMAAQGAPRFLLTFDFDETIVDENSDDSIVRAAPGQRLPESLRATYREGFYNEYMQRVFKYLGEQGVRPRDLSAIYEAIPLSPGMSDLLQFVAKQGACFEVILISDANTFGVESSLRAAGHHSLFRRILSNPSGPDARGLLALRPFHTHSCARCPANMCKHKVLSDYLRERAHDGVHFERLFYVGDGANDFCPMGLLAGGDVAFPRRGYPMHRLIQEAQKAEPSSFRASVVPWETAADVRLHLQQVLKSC
* hit, by the source's call.

What do the screens show for `CCN1C(=O)/C(=C/N2CCc3ccccc32)SC1=S`?
RGS4 pot: inactive; MrgX1 PAM: inactive; MrgX1 agonist: 34*; RGS4 inh: inactive; MrgX1 antagonist: inactive; PHOSPHO1 inh: 38

What do the screens show for `CC(=O)c1ccc(N=c2scc(C)n2C(C)C)cc1`?
RGS4 pot: inactive; MrgX1 PAM: inactive; MrgX1 agonist: inactive; RGS4 inh: inactive; MrgX1 antagonist: inactive; PHOSPHO1 inh: -13

How did Cn1cccc1-c1cc(C(=O)N/N=C/C=C/c2ccccc2)[nH]n1 do in these assays?
RGS4 pot: inactive; MrgX1 PAM: inactive; MrgX1 agonist: inactive; RGS4 inh: inactive; MrgX1 antagonist: -5.8*; PHOSPHO1 inh: -40

Results for O=C(CSc1nnc(CNC(=O)c2ccc(F)cc2)o1)Nc1ccc2c(c1)OCCO2 ?
RGS4 pot: inactive; MrgX1 PAM: inactive; MrgX1 agonist: inactive; RGS4 inh: inactive; MrgX1 antagonist: inactive; PHOSPHO1 inh: 3

What do the screens show for `S=C(Cc1cccnc1)N1CCOCC1`?
RGS4 pot: inactive; MrgX1 PAM: inactive; MrgX1 agonist: inactive; RGS4 inh: inactive; MrgX1 antagonist: inactive; PHOSPHO1 inh: 60*

Results for COc1cccc(C2/C(=C(\O)c3c(C)nc4c(C)cccn34)C(=O)C(=O)N2CCCN(C)C)c1OC (stereo not drawn) ?
PHOSPHO1 inh: 16

Results for CCn1c(COc2ccc(C)cc2)nnc1SCc1nc2ccccc2[nH]1 ?
RGS4 pot: inactive; MrgX1 PAM: inactive; MrgX1 agonist: inactive; RGS4 inh: inactive; MrgX1 antagonist: inactive; PHOSPHO1 inh: 94*

What do the screens show for `CCOC(=O)C[N+](CC)(CC)CC#Cc1ccccc1`?
RGS4 pot: inactive; MrgX1 PAM: inactive; MrgX1 agonist: inactive; RGS4 inh: inactive; MrgX1 antagonist: inactive; PHOSPHO1 inh: -5

What do the screens show for `c1ccc(Oc2cc(-c3ccccc3)nc(-c3ccccc3)n2)cc1`?
RGS4 pot: inactive; MrgX1 PAM: inactive; MrgX1 agonist: inactive; RGS4 inh: inactive; MrgX1 antagonist: inactive; PHOSPHO1 inh: 14

What do the screens show for `COc1cccc(CN2CCNC(=O)C2CC(=O)NCCCN2CCCC2=O)c1` (stereo not drawn)?
RGS4 pot: inactive; MrgX1 PAM: inactive; MrgX1 agonist: inactive; RGS4 inh: inactive; MrgX1 antagonist: inactive; PHOSPHO1 inh: 13

How did CCCCC(=O)NNC(=O)N1c2ccccc2Sc2ccccc21 do in these assays?
RGS4 pot: inactive; MrgX1 PAM: inactive; MrgX1 agonist: inactive; RGS4 inh: inactive; MrgX1 antagonist: inactive; PHOSPHO1 inh: 28

How did O=C(CSc1ccccc1)Nc1ccc2c(c1)OCO2 do in these assays?
RGS4 pot: inactive; MrgX1 PAM: inactive; MrgX1 agonist: inactive; RGS4 inh: inactive; MrgX1 antagonist: inactive; PHOSPHO1 inh: 17

How did CC1=Nc2ccccc2/C1=C/c1sc(=N)n(-c2nccs2)c1O do in these assays?
RGS4 pot: inactive; MrgX1 PAM: inactive; MrgX1 agonist: 46*; RGS4 inh: inactive; MrgX1 antagonist: inactive; PHOSPHO1 inh: 11

What do the screens show for `CSc1nc(NCc2ccco2)c2c3c(sc2n1)CN(C)CC3`?
RGS4 pot: -7.7*; MrgX1 PAM: inactive; MrgX1 agonist: inactive; RGS4 inh: inactive; MrgX1 antagonist: -4.7*; PHOSPHO1 inh: -12

What do the screens show for `COc1ccc(/C=C/C(=O)NCC2COc3ccccc3O2)cc1OC` (stereo not drawn)?
RGS4 pot: inactive; MrgX1 PAM: inactive; MrgX1 agonist: inactive; RGS4 inh: inactive; MrgX1 antagonist: -7.1*; PHOSPHO1 inh: 37

What do the screens show for `CNc1ccc(Oc2nc([N+](=O)[O-])nn2C)cc1`?
RGS4 pot: inactive; MrgX1 PAM: inactive; MrgX1 agonist: inactive; RGS4 inh: inactive; MrgX1 antagonist: inactive; PHOSPHO1 inh: 29
